A word on the inhibition: it is the relative decrease from the control value, in per cent. By pIC50 is commonly meant −log10 of the IC50, conventionally taken in molar units. A higher pIC50 goes with a low IC50.

This passage reports inhibition and IC50 results from ChEMBL document CHEMBL1275305, “Synthesis and in vitro study of pseudo-peptide thioureas containing α-aminophosphonate moiety as potential antitumor agents” (Eur J Med Chem, 2010).

pIC50: −log10 of the molar value.

For one test, the system named is Bcap37. Description: Antitumor activity against human Bcap37 cells assessed as growth inhibition at 10 uM after 24 hrs by relative to control. It counts as functional. Particulars: Bcap37, 24 h. The method, boiled down:
(§1)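 MTT growth-inhibition screen: 2.0×10^4 cells per well incubated with test compound for 24 h at 37 °C under 5% CO2. MTT then added, supernatant discarded and DMSO added. Absorbance read at 595 nm. Three separate experiments, each run in triplicate.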

The test system of test [1] is PC-3. The test can be described thus: Antitumor activity against human PC3 cells assessed as growth inhibition at 10 uM after 24 hrs by relative to control. It is filed as functional. The conditions noted are these: PC-3, 24 h. The procedure, abridged:
as §1

Test [2] concerns BGC-823. The test can be described thus: Antitumor activity against human BGC823 cells assessed as growth inhibition at 10 uM after 24 hrs by relative to control. It is filed as functional. Particulars: BGC-823, 24 h. The method, boiled down:
as §1

The test system of test [3] is PC-3. Description: Cytotoxicity against human PC3 cells at 1 uM after 72 hrs by relative to control. It is filed as functional. Particulars: PC-3, 72 h. The method, boiled down: (§2)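 Cells grown in RPMI 1640 with 10% FBS and plated at 2×10^3 cells/well. Compounds were taken up in DMSO, diluted in medium and given at 1-100 µM for 72 h. Controls received 0.1% DMSO. MTT was read 4 h later as formazan absorbance at 595 nm. % cytotoxicity was blank-corrected against control, IC50 taken at 50% cell survival. Three experiments, each in triplicate.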

Test [4] concerns PC-3. Description: Cytotoxicity against human PC3 cells after 72 hrs by MTT assay. It is filed as functional, cell-based. Particulars: PC-3, 72 h. The method, boiled down:
as §2

Test [5] has as its system PC-3. The test can be described thus: Cytotoxicity against human PC3 cells at 5 uM after 72 hrs by relative to control. It counts as functional. The conditions noted are these: PC-3, 72 h. The procedure, abridged:
as §2

In test [6] the test system is PC-3. The test can be described thus: Cytotoxicity against human PC3 cells at 20 uM after 72 hrs by relative to control. It is filed as functional. The conditions noted are these: PC-3, 72 h. The procedure, abridged: as §2
For test [7], the system named is PC-3. Description: Cytotoxicity against human PC3 cells at 10 uM after 72 hrs by relative to control. It is filed as functional. The conditions noted are these: PC-3, 72 h. The procedure, abridged:
as §2

Test [8] deals with BGC-823. The test can be described thus: Cytotoxicity against human BGC823 cells at 20 uM after 72 hrs by relative to control. It counts as functional. Particulars: BGC-823, 72 h. The method, boiled down: as §2
Test [9] relates to BGC-823. Description: Cytotoxicity against human BGC823 cells after 72 hrs by MTT assay. It is filed as functional, cell-based. The conditions noted are these: BGC-823, 72 h. The method, boiled down: as §2
Test [10] deals with BGC-823. Description: Cytotoxicity against human BGC823 cells at 10 uM after 72 hrs by relative to control. It is filed as functional. Particulars: BGC-823, 72 h. The procedure, abridged:
as §2

The test system of test [11] is BGC-823. Description: Cytotoxicity against human BGC823 cells at 1 uM after 72 hrs by relative to control. Particulars: BGC-823, 72 h. It is filed as functional. The procedure, abridged: as §2
Test [12] deals with BGC-823. The test can be described thus: Cytotoxicity against human BGC823 cells at 5 uM after 72 hrs by relative to control. The conditions noted are these: BGC-823, 72 h. It is filed as functional. The method, boiled down: as §2

On to `CCCCOP(=O)(OCCCC)C(NC(=S)N[C@@H](Cc1ccccc1)C(=O)NCc1ccccc1F)c1ccccc1` (stereo partly drawn), for which the inhibition at 10 µM came out at 32.1% in the test with Bcap37, 22.5% in the test with PC-3 [1] and 30.1% in the test with BGC-823 [2].

On to `CCCCOP(=O)(OCCCC)C(NC(=S)N[C@@H](Cc1ccccc1)C(=O)NCc1ccc(F)cc1)c1ccccc1` (stereo partly drawn), for which the figures for the inhibition at 10 µM with Bcap37, with PC-3 [1] and with BGC-823 [2] were 48.4%, 19.7% and 26.1%, respectively.

As for `CCCCOP(=O)(OCCCC)C(NC(=S)N[C@H](Cc1ccccc1)C(=O)NCc1ccccc1F)c1ccccc1` (stereo partly drawn), the inhibition at 10 µM with Bcap37 was determined as 34%; with PC-3 [1], 18%; in the test on BGC-823 [2] it was 30.1%.

With `CCCCOP(=O)(OCCCC)C(NC(=S)N[C@H](Cc1ccccc1)C(=O)NCc1ccc(F)cc1)c1ccccc1` (stereo partly drawn), the values for the inhibition at 10 µM in the test with Bcap37, in the test on PC-3 [1] and with BGC-823 [2] were 35.8%, 33.6% and 33.2%, respectively.

In the case of `CCCCOP(=O)(OCCCC)C(NC(=S)N[C@H](Cc1ccccc1)C(=O)NCc1ccccc1)c1ccccc1` (stereo partly drawn), the inhibition at 10 µM with Bcap37 was determined as 46.6%; with PC-3 [1], 21.7%; with BGC-823 [2] it was 22.7%.

In the test with PC-3 [3], `CCOP(=O)(OCC)C(NC(=S)N[C@H](Cc1ccccc1)C(=O)NCc1ccccc1F)c1ccccc1` (stereo partly drawn) registered an inhibition at 1 µM of 4.9%. The inhibition at 10 µM was determined as 70.2% with Bcap37, 73.1% in the test with PC-3 [1], 30.1% with BGC-823 [2] and 73.1% with PC-3 [7]. This molecule also showed a pIC50 in the test on PC-3 [4] of 5.17. Also, in the test with PC-3 [5], the inhibition at 5 µM stood at 45.6%. Also, in the test on PC-3 [6], the inhibition at 20 µM was found to be 97.2%.

Take `CCCOP(=O)(OCCC)C(NC(=S)N[C@H](Cc1ccccc1)C(=O)NCc1ccccc1F)c1ccccc1` (stereo partly drawn): the inhibition at 10 µM with Bcap37 was determined as 17.2%; in the test with PC-3 [1] it was 30.6%; in the test on BGC-823 [2], 11.1%.

For the molecule `CCOP(=O)(OCC)C(NC(=S)N[C@@H](Cc1ccccc1)C(=O)NCc1ccccc1)c1ccccc1` (stereo partly drawn), the results for the inhibition at 10 µM with Bcap37, with PC-3 [1] and with BGC-823 [2] were 16.9%, 20.1% and 18.3%, respectively.

For `CC(C)OP(=O)(OC(C)C)C(NC(=S)N[C@H](Cc1ccccc1)C(=O)NCc1ccccc1F)c1ccccc1` (stereo partly drawn), the inhibition at 10 µM is 27.8% in the test with Bcap37, 14.3% in the test with PC-3 [1] and 51.6% in the test with BGC-823 [2].

Turning to `CCCOP(=O)(OCCC)C(NC(=S)N[C@@H](Cc1ccccc1)C(=O)NCc1ccccc1)c1ccccc1` (stereo partly drawn), the results for the inhibition at 10 µM in the test with Bcap37, with PC-3 [1] and with BGC-823 [2] were 35.4%, 33.5% and 35.7%, respectively.

For `CCOP(=O)(OCC)C(NC(=S)N[C@H](Cc1ccccc1)C(=O)NCc1ccc(F)cc1)c1ccccc1` (stereo partly drawn), the inhibition at 10 µM with Bcap37 was found to be 34%; with PC-3 [1], 32.4%; in the test on BGC-823 [2] it was 44.5%.

In the test with PC-3 [3], `CC(C)OP(=O)(OC(C)C)C(NC(=S)N[C@@H](Cc1ccccc1)C(=O)NCc1ccccc1)c1ccccc1` (stereo partly drawn) registered an inhibition at 1 µM of 2.7%. Moreover, the inhibition at 10 µM was 24.4% in the test with Bcap37, 50.1% with PC-3 [1], 27.9% with BGC-823 [2] and 21.8% with PC-3 [7]. In the test with PC-3 [4], the pIC50 was 4.71. 5 µM produced 12.8% inhibition in the test with PC-3 [5]. This molecule had an inhibition at 20 µM in the test with PC-3 [6] of 50.1%.

Take `CCCOP(=O)(OCCC)C(NC(=S)N[C@H](Cc1ccccc1)C(=O)NCc1ccc(F)cc1)c1ccccc1` (stereo partly drawn): the inhibition at 10 µM with Bcap37 is 12.6%; in the test with PC-3 [1], 30.6%; in the test on BGC-823 [2], 53.9%.

Consider `CCCCOP(=O)(OCCCC)C(NC(=S)N[C@@H](Cc1ccccc1)C(=O)NCc1ccccc1)c1ccccc1` (stereo partly drawn), for which the results for the inhibition at 10 µM with Bcap37, in the test on PC-3 [1] and in the test with BGC-823 [2] were 34.5%, 22.8% and 21.1%, respectively.

In the case of `CC(C)OP(=O)(OC(C)C)C(NC(=S)N[C@H](Cc1ccccc1)C(=O)NCc1ccc(F)cc1)c1ccccc1` (stereo partly drawn), the values for the inhibition at 10 µM in the test on Bcap37, in the test with PC-3 [1] and in the test on BGC-823 [2] were 27%, 34.8% and 20.8%, respectively.

Turning to `CCOP(=O)(OCC)C(NC(=S)N[C@@H](Cc1ccccc1)C(=O)NCc1ccccc1F)c1ccccc1` (stereo partly drawn), the inhibition at 10 µM came to 25.9% in the test on Bcap37, 19.3% with PC-3 [1] and 30.1% with BGC-823 [2].

As to `CCCOP(=O)(OCCC)C(NC(=S)N[C@@H](Cc1ccccc1)C(=O)NCc1ccccc1F)c1ccccc1` (stereo partly drawn), the inhibition at 10 µM with Bcap37 came to 44.7%; in the test on PC-3 [1], 18.1%; in the test with BGC-823 [2] it was 11.1%.

As for `CC(C)OP(=O)(OC(C)C)C(NC(=S)N[C@@H](Cc1ccccc1)C(=O)NCc1ccccc1F)c1ccccc1` (stereo partly drawn), the values for the inhibition at 10 µM with Bcap37, in the test with PC-3 [1] and in the test with BGC-823 [2] were 44.4%, 26.8% and 47.9%, respectively.

On to `CCOP(=O)(OCC)C(NC(=S)N[C@@H](Cc1ccccc1)C(=O)NCc1ccc(F)cc1)c1ccccc1` (stereo partly drawn), for which the inhibition at 10 µM in the test with Bcap37 worked out at 26.1%; in the test on PC-3 [1] it was 27.9%; with BGC-823 [2] it was 22.9%.

In the test on PC-3 [3], `CCCOP(=O)(OCCC)C(NC(=S)N[C@@H](Cc1ccccc1)C(=O)NCc1ccc(F)cc1)c1ccccc1` (stereo partly drawn) came in with an inhibition at 1 µM of 18.1%. The inhibition at 10 µM amounted to 24% in the test with Bcap37, 56.7% in the test on PC-3 [1], 21% with BGC-823 [2] and 28% in the test with PC-3 [7]. For the same molecule, the pIC50 in the test on PC-3 [4] was 4.66. The molecule further registered an inhibition at 5 µM with PC-3 [5] of 19.8%. This molecule yielded an inhibition at 20 µM in the test with PC-3 [6] of 51.2%.

`CC(C)OP(=O)(OC(C)C)C(NC(=S)N[C@@H](Cc1ccccc1)C(=O)NCc1ccc(F)cc1)c1ccccc1` (stereo partly drawn): the inhibition at 1 µM with PC-3 [3] is 15.8%; in the test on BGC-823 [11] it was 30.6%. The inhibition at 10 µM with Bcap37 was found to be 53.1%; in the test with PC-3 [1] it was 58.6%; with BGC-823 [10] it was 89.1%; with BGC-823 [2], 89.1%; in the test on PC-3 [7] it was 31.4%. Further, the figures for the pIC50 with PC-3 [4] and with BGC-823 [9] were 4.76 and 5.33, respectively. Further, the inhibition at 20 µM was found to be 100% in the test with BGC-823 [8] and 66.7% in the test with PC-3 [6]. Besides, the inhibition at 5 µM was determined as 17.3% with PC-3 [5] and 70.1% in the test with BGC-823 [12].

`CCOP(=O)(OCC)C(NC(=S)N[C@H](Cc1ccccc1)C(=O)NCc1ccccc1)c1ccccc1` (stereo partly drawn) returned an inhibition at 1 µM with PC-3 [3] of 10.4%. For the same molecule, the inhibition at 10 µM came out at 52.3% in the test with Bcap37, 56.9% in the test on PC-3 [1], 55.7% in the test with BGC-823 [2] and 56.9% in the test with PC-3 [7]. Moreover, the negative logarithm of the IC50 (pIC50) with PC-3 [4] is 4.95. Further, in the test on PC-3 [5], the inhibition at 5 µM was determined as 21.2%. Moreover, testing at 20 µM with PC-3 [6] gave an inhibition of 73.8%.

`CCCOP(=O)(OCCC)C(NC(=S)N[C@H](Cc1ccccc1)C(=O)NCc1ccccc1)c1ccccc1` (stereo partly drawn): the values for the inhibition at 10 µM with Bcap37, with PC-3 [1] and with BGC-823 [2] were 49.1%, 30.8% and 24.4%, respectively.

`CC(C)OP(=O)(OC(C)C)C(NC(=S)N[C@H](Cc1ccccc1)C(=O)NCc1ccccc1)c1ccccc1` (stereo partly drawn): the inhibition at 10 µM with Bcap37 came out at 22.9%; in the test on PC-3 [1], 30.5%; in the test with BGC-823 [2], 29%.

In the case of `COc1cccc2c1C(=O)c1c(O)c3c(c(O)c1C2=O)C[C@@](O)(C(=O)CO)C[C@@H]3O[C@H]1C[C@H](N)[C@H](O)[C@H](C)O1` [DOXORUBICIN], 1 µM produced 36.4% inhibition with PC-3 [3]. In the test with PC-3 [4], the negative logarithm of the IC50 (pIC50) was 5.48. For the same molecule, the inhibition at 5 µM in the test with PC-3 [5] turned out to be 89.4%. Besides, the inhibition at 10 µM was 93.8% in the test with BGC-823 [2] and 98% in the test on PC-3 [7]. Besides, testing at 20 µM in the test with PC-3 [6] gave an inhibition of 100%.
